Measurements: ChEMBL document CHEMBL1128446, “Pyrazinoic acid esters with broad spectrum in vitro antimycobacterial activity” (1995)
Values after ≈ are worked out from the molar mass of the structure shown.

Key:
Type in all cases: functional
Mycobacterium avium [1] = assay: Minimum Inhibitory Concentration in clinical isolates against Mycobacterium avium complex 101
Procedure, shortened: (§1)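 Broth macrodilution in tubes of modified Middlebrook 7H10 broth (agar and malachite green omitted) with 10% OADC and 0.05% Tween 80 at pH 5.8. Cultures were grown 3 days at 37 °C on a rotary shaker, then diluted with 7H10 broth to 1 Klett unit/mL. Stocks were made in water or DMSO and filter-sterilised; 2-fold serial dilutions were tested. Tubes shaken 7–10 days at 37 °C, with a drug-free control. MIC = lowest concentration (μg/mL) with no visible turbidity.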

Mycobacterium avium [2] = assay: Minimum Inhibitory Concentration against clinical isolates of Mycobacterium avium complex ATCC 49601; procedure, shortened: as §1
[3] = tested on: Mycobacterium tuberculosis; assay: Minimum Inhibitory Concentration against Mycobacterium tuberculosis ATCC 27294; conditions: Mycobacterium tuberculosis, ATCC 27294; read-out: MIC; procedure, shortened: as §1
[4] = tested on: Mycobacterium tuberculosis; assay: Minimum Inhibitory Concentration against Mycobacterium tuberculosis ATCC 35801; procedure, shortened: as §1
Mycobacterium kansasii = assay: Minimum Inhibitory Concentration against clinical isolates of Mycobacterium kansasii S
Procedure, shortened: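 Grown 3 days at 37 °C on a rotary shaker in modified Middlebrook 7H10 broth (agar and malachite green omitted) with 10% OADC and 0.05% Tween 80. Diluted to 1 Klett unit/mL. Tubes held serial 2-fold dilutions in 7H10 broth at pH 5.8, from stocks in water or DMSO, and were shaken at 37 °C for 7–10 days with a drug-free control. MIC was the lowest concentration with no visible turbidity.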

CCCCCCC(C)OC(=O)c1cnc(F)cn1 (stereo not drawn)
MIC (Mycobacterium avium [1]): 32 µg/mL (≈ 126 µM) | MIC (Mycobacterium avium [2]): 64 µg/mL (≈ 252 µM) | MIC [3]: 2 µg/mL (≈ 7.86 µM) | MIC [4]: 4 µg/mL (≈ 15.7 µM) | MIC (Mycobacterium kansasii): < 0.03 µg/mL

CCCCCCOC(=O)c1cnc(F)cn1
MIC (Mycobacterium avium [1]): 64 µg/mL (≈ 283 µM) | MIC (Mycobacterium avium [2]): 64 µg/mL (≈ 283 µM) | MIC [4]: 4 µg/mL (≈ 17.7 µM) | MIC (Mycobacterium kansasii): 8 µg/mL (≈ 35.4 µM)

CCCCCCCC(C)(CCCCC)OC(=O)c1cnc(Cl)cn1 (stereo not drawn)
MIC (Mycobacterium avium [1]): > 64 µg/mL | MIC (Mycobacterium avium [2]): > 64 µg/mL | MIC [3]: 2 µg/mL (≈ 5.64 µM) | MIC [4]: 4 µg/mL (≈ 11.3 µM)

CCCOC(=O)c1cnc(C)cn1
MIC (Mycobacterium avium [1]): > 64 µg/mL | MIC (Mycobacterium avium [2]): > 64 µg/mL | MIC [3]: 2 µg/mL (≈ 11.1 µM) | MIC [4]: 4 µg/mL (≈ 22.2 µM) | MIC (Mycobacterium kansasii): 8 µg/mL (≈ 44.4 µM)

CCCCCCCOC(=O)c1cnc(C)cn1
MIC (Mycobacterium avium [1]): 32 µg/mL (≈ 135 µM) | MIC (Mycobacterium avium [2]): 32 µg/mL (≈ 135 µM) | MIC [3]: 0.5 µg/mL (≈ 2.12 µM) | MIC [4]: 0.25 µg/mL (≈ 1.06 µM) | MIC (Mycobacterium kansasii): 4 µg/mL (≈ 16.9 µM)

CCCCOC(=O)c1cnc(Cl)cn1
MIC (Mycobacterium avium [1]): 64 µg/mL (≈ 298 µM) | MIC (Mycobacterium avium [2]): 128 µg/mL (≈ 596 µM) | MIC [3]: 0.25 µg/mL (≈ 1.16 µM) | MIC [4]: 0.5 µg/mL (≈ 2.33 µM) | MIC (Mycobacterium kansasii): < 1 µg/mL

CCCCCCCCCCOC(=O)c1cnccn1
MIC (Mycobacterium avium [1]): 32 µg/mL (≈ 121 µM) | MIC (Mycobacterium avium [2]): 8 µg/mL (≈ 30.3 µM) | MIC [3]: 0.5 µg/mL (≈ 1.89 µM) | MIC [4]: 0.25 µg/mL (≈ 0.946 µM) | MIC (Mycobacterium kansasii): 0.25 µg/mL (≈ 0.946 µM)

CCCCCCCCCCOC(=O)c1cnc(F)cn1
MIC (Mycobacterium avium [1]): 32 µg/mL (≈ 113 µM) | MIC (Mycobacterium avium [2]): 32 µg/mL (≈ 113 µM) | MIC [3]: 2 µg/mL (≈ 7.08 µM) | MIC [4]: 4 µg/mL (≈ 14.2 µM) | MIC (Mycobacterium kansasii): 1 µg/mL (≈ 3.54 µM)

COC(=O)c1cnccn1
MIC (Mycobacterium avium [2]): > 256 µg/mL | MIC [3]: < 8 µg/mL | MIC [4]: 16 µg/mL (≈ 116 µM) | MIC (Mycobacterium kansasii): > 64 µg/mL

CC(C)COC(=O)c1cnc(Cl)cn1
MIC (Mycobacterium avium [1]): 64 µg/mL (≈ 298 µM) | MIC (Mycobacterium avium [2]): 64 µg/mL (≈ 298 µM) | MIC [3]: 2 µg/mL (≈ 9.32 µM) | MIC [4]: 0.25 µg/mL (≈ 1.16 µM) | MIC (Mycobacterium kansasii): < 1 µg/mL

CCCCCCCCC(C)(C)OC(=O)c1cnc(Cl)cn1
MIC (Mycobacterium avium [1]): 64 µg/mL (≈ 205 µM) | MIC (Mycobacterium avium [2]): 64 µg/mL (≈ 205 µM) | MIC [3]: 0.125 µg/mL (≈ 0.4 µM) | MIC [4]: 1 µg/mL (≈ 3.2 µM) | MIC (Mycobacterium kansasii): 1 µg/mL (≈ 3.2 µM)

CCCCCCC(C)(C)OC(=O)c1cnc(Cl)cn1
MIC (Mycobacterium avium [1]): 64 µg/mL (≈ 225 µM) | MIC (Mycobacterium avium [2]): 64 µg/mL (≈ 225 µM) | MIC [3]: 0.25 µg/mL (≈ 0.878 µM) | MIC [4]: 4 µg/mL (≈ 14 µM) | MIC (Mycobacterium kansasii): 1 µg/mL (≈ 3.51 µM)

CCCCCCC(C)(CCCCCC)OC(=O)c1cnc(Cl)cn1
MIC (Mycobacterium avium [1]): > 64 µg/mL | MIC (Mycobacterium avium [2]): 16 µg/mL (≈ 45.1 µM) | MIC [3]: 0.25 µg/mL (≈ 0.704 µM) | MIC [4]: 0.5 µg/mL (≈ 1.41 µM) | MIC (Mycobacterium kansasii): 2 µg/mL (≈ 5.64 µM)

CCCCCCCCC(C)OC(=O)c1cnc(Cl)cn1 (stereo not drawn)
MIC (Mycobacterium avium [1]): 32 µg/mL (≈ 107 µM) | MIC (Mycobacterium avium [2]): 32 µg/mL (≈ 107 µM) | MIC [3]: 0.06 µg/mL (≈ 0.201 µM) | MIC [4]: 0.5 µg/mL (≈ 1.67 µM) | MIC (Mycobacterium kansasii): < 0.12 µg/mL

CCCCCCCCCC(C)(C)OC(=O)c1cnc(Cl)cn1
MIC (Mycobacterium avium [1]): 256 µg/mL (≈ 783 µM) | MIC (Mycobacterium avium [2]): 256 µg/mL (≈ 783 µM) | MIC [3]: 8 µg/mL (≈ 24.5 µM) | MIC [4]: 1 µg/mL (≈ 3.06 µM) | MIC (Mycobacterium kansasii): 0.5 µg/mL (≈ 1.53 µM)

CCCCCC(C)(CCCCC)OC(=O)c1cnc(Cl)cn1
MIC (Mycobacterium avium [1]): 64 µg/mL (≈ 196 µM) | MIC (Mycobacterium avium [2]): 64 µg/mL (≈ 196 µM) | MIC [3]: 8 µg/mL (≈ 24.5 µM) | MIC [4]: 8 µg/mL (≈ 24.5 µM) | MIC (Mycobacterium kansasii): 8 µg/mL (≈ 24.5 µM)

COC(=O)c1cnc(C)cn1
MIC (Mycobacterium avium [1]): > 256 µg/mL | MIC (Mycobacterium avium [2]): > 256 µg/mL | MIC [3]: 16 µg/mL (≈ 105 µM) | MIC [4]: 8 µg/mL (≈ 52.6 µM) | MIC (Mycobacterium kansasii): 32 µg/mL (≈ 210 µM)

CCCCCCC(C)(CCCC)OC(=O)c1cnc(Cl)cn1 (stereo not drawn)
MIC (Mycobacterium avium [1]): > 256 µg/mL | MIC [3]: 4 µg/mL (≈ 12.2 µM) | MIC [4]: 8 µg/mL (≈ 24.5 µM) | MIC (Mycobacterium kansasii): 4 µg/mL (≈ 12.2 µM)

CCCCCCCCC(CC)OC(=O)c1cnc(Cl)cn1 (stereo not drawn)
MIC (Mycobacterium avium [1]): 64 µg/mL (≈ 205 µM) | MIC (Mycobacterium avium [2]): 32 µg/mL (≈ 102 µM) | MIC [3]: 0.5 µg/mL (≈ 1.6 µM) | MIC [4]: 0.25 µg/mL (≈ 0.799 µM) | MIC (Mycobacterium kansasii): < 0.03 µg/mL

O=C(OCc1ccccc1)c1cnccn1
MIC (Mycobacterium avium [1]): 64 µg/mL (≈ 299 µM) | MIC (Mycobacterium avium [2]): 64 µg/mL (≈ 299 µM) | MIC [3]: < 1 µg/mL | MIC [4]: 1 µg/mL (≈ 4.67 µM) | MIC (Mycobacterium kansasii): 1 µg/mL (≈ 4.67 µM)

CCCCCC(C)(CCCC)OC(=O)c1cnc(Cl)cn1 (stereo not drawn)
MIC (Mycobacterium avium [1]): 256 µg/mL (≈ 818 µM) | MIC (Mycobacterium avium [2]): 256 µg/mL (≈ 818 µM) | MIC [3]: 4 µg/mL (≈ 12.8 µM) | MIC [4]: 8 µg/mL (≈ 25.6 µM) | MIC (Mycobacterium kansasii): 16 µg/mL (≈ 51.1 µM)

CCCCCCCCCCCOC(=O)c1cnc(Cl)cn1
MIC (Mycobacterium avium [1]): 16 µg/mL (≈ 51.1 µM) | MIC (Mycobacterium avium [2]): 8 µg/mL (≈ 25.6 µM) | MIC [3]: 0.25 µg/mL (≈ 0.799 µM) | MIC [4]: 0.5 µg/mL (≈ 1.6 µM) | MIC (Mycobacterium kansasii): 0.06 µg/mL (≈ 0.192 µM)

CCCCCCCCCCOC(=O)c1cnc(Cl)cn1
MIC (Mycobacterium avium [1]): 32 µg/mL (≈ 107 µM) | MIC (Mycobacterium avium [2]): 16 µg/mL (≈ 53.5 µM) | MIC [3]: 0.5 µg/mL (≈ 1.67 µM) | MIC [4]: 0.25 µg/mL (≈ 0.837 µM) | MIC (Mycobacterium kansasii): 0.5 µg/mL (≈ 1.67 µM)

CCCCCCCCCOC(=O)c1cnc(Cl)cn1
MIC (Mycobacterium avium [1]): 32 µg/mL (≈ 112 µM) | MIC (Mycobacterium avium [2]): 16 µg/mL (≈ 56.2 µM) | MIC [3]: < 0.03 µg/mL | MIC [4]: 1 µg/mL (≈ 3.51 µM) | MIC (Mycobacterium kansasii): 0.125 µg/mL (≈ 0.439 µM)

CCCCCCC(C)(CCCCC)OC(=O)c1cnc(Cl)cn1 (stereo not drawn)
MIC (Mycobacterium avium [1]): > 64 µg/mL | MIC (Mycobacterium avium [2]): > 64 µg/mL | MIC [3]: 2 µg/mL (≈ 5.87 µM) | MIC [4]: 8 µg/mL (≈ 23.5 µM) | MIC (Mycobacterium kansasii): 8 µg/mL (≈ 23.5 µM)

COC(=O)c1cnc(F)cn1
MIC (Mycobacterium avium [1]): 64 µg/mL (≈ 410 µM) | MIC (Mycobacterium avium [2]): 64 µg/mL (≈ 410 µM) | MIC [3]: 4 µg/mL (≈ 25.6 µM) | MIC [4]: 8 µg/mL (≈ 51.2 µM) | MIC (Mycobacterium kansasii): 8 µg/mL (≈ 51.2 µM)

CCCCCC(CC)OC(=O)c1cnc(Cl)cn1 (stereo not drawn)
MIC (Mycobacterium avium [1]): > 256 µg/mL | MIC (Mycobacterium avium [2]): 256 µg/mL (≈ 945 µM) | MIC [3]: 0.25 µg/mL (≈ 0.923 µM) | MIC [4]: 1 µg/mL (≈ 3.69 µM) | MIC (Mycobacterium kansasii): 0.125 µg/mL (≈ 0.462 µM)

CC(C)(OC(=O)c1cnc(Cl)cn1)c1ccccc1
MIC [3]: 16 µg/mL (≈ 57.8 µM) | MIC [4]: 16 µg/mL (≈ 57.8 µM) | MIC (Mycobacterium kansasii): 16 µg/mL (≈ 57.8 µM)

CCCCCCCC(OC(=O)c1cnc(Cl)cn1)C(C)(C)C (stereo not drawn)
MIC (Mycobacterium avium [1]): > 256 µg/mL | MIC [3]: 0.5 µg/mL (≈ 1.53 µM) | MIC [4]: 2 µg/mL (≈ 6.12 µM) | MIC (Mycobacterium kansasii): 0.25 µg/mL (≈ 0.765 µM)
